Measured values from ChEMBL document CHEMBL1153120, “Synthesis and antiplasmodial activity of novel 2,4-diaminopyrimidines” (Bioorg Med Chem Lett, 2010).
Converted amounts (≈) assume the structure as drawn.

What was measured:
[1] = test system: Plasmodium falciparum; assay: Antiplasmodial activity against Plasmodium falciparum Dd2; assay type: functional, organism-based
Procedure, shortened: (§1)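 P. falciparum cultures (lab strain 3D7; multidrug-resistant Southeast Asian isolate Dd2) were exposed to compound for 72 h. Parasite viability was read out by DAPI staining.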

[2] = test system: Plasmodium falciparum; assay: Antiplasmodial activity against Plasmodium falciparum 3D7; assay type: functional, organism-based; procedure, shortened: as §1
[3] = Cytotoxicity against human RPTEC after 4 days by alamar blue assay; assay type: cell-based; conditions: RPTEC cells, read-out: LC50
[4] = Solubility at pH 7.4; assay type: physicochemical; conditions: buffer
[5] = molecular target: Cytochrome P450 2D6 (Homo sapiens, UniProt P10635); assay: Inhibition of human CYP2D6; assay type: ADME
[6] = molecular target: Cytochrome P450 3A4 (Homo sapiens, UniProt P08684); assay: Inhibition of human CYP3A4; assay type: ADME
[7] = Cytotoxicity against human NHDF after 4 days by alamar blue assay; assay type: cell-based; conditions: NHDF cells, read-out: LC50
[8] = Lipophilicity, log D of the compound; assay type: physicochemical; conditions: octanol/water
Procedure, shortened: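 Log D was measured at pH 7.4 as the partitioning of compound between an aqueous layer and a second phase.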

[9] = molecular target: Cytochrome P450 2C19 (Homo sapiens, UniProt P33261); assay: Inhibition of human CYP2C19; assay type: ADME
[10] = molecular target: Cytochrome P450 2C9 (Homo sapiens, UniProt P11712); assay: Inhibition of human CYP2C9; assay type: ADME
[11] = molecular target: T1, Cytochrome P450 1A2 (Homo sapiens, UniProt P05177); assay: Inhibition of human CYP1A2; assay type: ADME
T1 sequence (P05177 whole entry): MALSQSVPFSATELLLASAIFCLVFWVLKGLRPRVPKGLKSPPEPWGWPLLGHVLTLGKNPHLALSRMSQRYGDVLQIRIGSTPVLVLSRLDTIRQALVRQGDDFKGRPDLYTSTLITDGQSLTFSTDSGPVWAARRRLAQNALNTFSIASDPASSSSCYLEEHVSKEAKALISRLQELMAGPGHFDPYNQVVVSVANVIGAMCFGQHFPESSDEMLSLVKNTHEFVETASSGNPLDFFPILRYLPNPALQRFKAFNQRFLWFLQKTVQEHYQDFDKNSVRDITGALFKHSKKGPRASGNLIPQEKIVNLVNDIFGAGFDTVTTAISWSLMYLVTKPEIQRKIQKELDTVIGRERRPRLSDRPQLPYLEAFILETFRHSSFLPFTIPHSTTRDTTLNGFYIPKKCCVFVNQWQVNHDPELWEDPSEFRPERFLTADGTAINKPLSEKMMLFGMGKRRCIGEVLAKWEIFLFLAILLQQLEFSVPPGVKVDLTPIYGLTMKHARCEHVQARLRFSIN

[12] = test system: Liver microsomes; assay: Intrinsic clearance in human liver microsomes measured […]; assay type: ADME, Microsome
[13] = test system: Liver microsomes; assay: Intrinsic clearance in rat liver microsomes measured […]; assay type: ADME, Microsome
[14] = molecular target: Voltage-gated inwardly rectifying potassium channel KCNH2 (Homo sapiens, UniProt Q12809); assay: Inhibition of human ERG channel
Chain of Voltage-gated inwardly rectifying potassium channel KCNH2 (Q12809 whole entry): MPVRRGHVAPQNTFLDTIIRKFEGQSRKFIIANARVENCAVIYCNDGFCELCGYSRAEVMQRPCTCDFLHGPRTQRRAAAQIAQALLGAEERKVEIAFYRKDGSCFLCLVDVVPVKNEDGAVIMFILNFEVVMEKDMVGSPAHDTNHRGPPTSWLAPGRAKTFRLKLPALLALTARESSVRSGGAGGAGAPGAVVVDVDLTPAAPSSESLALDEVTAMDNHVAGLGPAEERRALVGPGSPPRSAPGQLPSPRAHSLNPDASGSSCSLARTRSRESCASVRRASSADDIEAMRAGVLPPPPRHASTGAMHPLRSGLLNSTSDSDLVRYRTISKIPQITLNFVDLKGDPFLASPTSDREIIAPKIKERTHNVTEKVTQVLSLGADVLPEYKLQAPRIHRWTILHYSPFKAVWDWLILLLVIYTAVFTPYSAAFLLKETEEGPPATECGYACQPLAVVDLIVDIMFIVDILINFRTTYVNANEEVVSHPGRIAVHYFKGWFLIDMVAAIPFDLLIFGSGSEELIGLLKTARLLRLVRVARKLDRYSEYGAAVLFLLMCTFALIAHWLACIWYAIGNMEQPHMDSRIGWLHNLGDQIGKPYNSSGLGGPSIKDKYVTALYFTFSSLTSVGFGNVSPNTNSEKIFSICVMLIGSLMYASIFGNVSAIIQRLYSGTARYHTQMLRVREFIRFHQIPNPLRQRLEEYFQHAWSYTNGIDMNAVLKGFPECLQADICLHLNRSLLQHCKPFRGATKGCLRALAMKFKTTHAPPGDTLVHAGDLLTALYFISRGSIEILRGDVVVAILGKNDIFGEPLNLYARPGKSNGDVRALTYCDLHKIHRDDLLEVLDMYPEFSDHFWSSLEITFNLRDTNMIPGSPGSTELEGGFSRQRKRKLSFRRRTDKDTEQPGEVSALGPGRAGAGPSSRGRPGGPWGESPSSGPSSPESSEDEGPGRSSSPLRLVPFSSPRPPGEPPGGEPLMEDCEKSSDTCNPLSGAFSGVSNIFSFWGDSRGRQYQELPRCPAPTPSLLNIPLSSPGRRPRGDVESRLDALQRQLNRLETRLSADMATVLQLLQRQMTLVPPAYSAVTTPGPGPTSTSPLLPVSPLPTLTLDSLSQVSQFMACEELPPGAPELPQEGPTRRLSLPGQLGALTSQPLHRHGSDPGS

Chain of Cytochrome P450 2C9 (P11712 whole entry): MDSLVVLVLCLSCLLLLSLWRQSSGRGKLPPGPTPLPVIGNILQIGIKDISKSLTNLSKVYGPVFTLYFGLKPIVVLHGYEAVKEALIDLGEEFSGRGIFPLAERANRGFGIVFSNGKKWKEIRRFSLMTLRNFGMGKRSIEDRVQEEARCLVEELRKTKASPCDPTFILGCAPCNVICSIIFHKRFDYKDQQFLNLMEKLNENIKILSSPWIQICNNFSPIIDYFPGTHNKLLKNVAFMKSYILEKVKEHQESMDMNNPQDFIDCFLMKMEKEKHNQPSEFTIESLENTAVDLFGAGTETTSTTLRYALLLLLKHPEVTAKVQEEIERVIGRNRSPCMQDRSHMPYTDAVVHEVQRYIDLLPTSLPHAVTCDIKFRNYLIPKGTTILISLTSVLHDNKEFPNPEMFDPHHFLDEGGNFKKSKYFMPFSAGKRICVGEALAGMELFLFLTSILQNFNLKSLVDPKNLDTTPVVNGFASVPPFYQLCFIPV
Chain of Cytochrome P450 2D6 (P10635 whole entry): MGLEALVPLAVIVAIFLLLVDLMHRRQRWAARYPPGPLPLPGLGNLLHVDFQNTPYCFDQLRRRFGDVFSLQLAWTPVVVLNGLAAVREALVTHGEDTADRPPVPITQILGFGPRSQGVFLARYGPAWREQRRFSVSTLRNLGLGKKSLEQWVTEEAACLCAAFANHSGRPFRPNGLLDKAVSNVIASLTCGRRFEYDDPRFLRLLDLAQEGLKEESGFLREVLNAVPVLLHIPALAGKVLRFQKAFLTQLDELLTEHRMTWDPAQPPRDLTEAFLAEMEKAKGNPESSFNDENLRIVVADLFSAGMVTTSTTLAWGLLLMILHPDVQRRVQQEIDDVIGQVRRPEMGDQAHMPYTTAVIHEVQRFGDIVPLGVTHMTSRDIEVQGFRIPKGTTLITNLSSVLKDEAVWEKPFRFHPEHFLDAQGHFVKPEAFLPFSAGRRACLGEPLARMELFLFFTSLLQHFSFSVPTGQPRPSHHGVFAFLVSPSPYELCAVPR
Chain of Cytochrome P450 2C19 (P33261 whole entry): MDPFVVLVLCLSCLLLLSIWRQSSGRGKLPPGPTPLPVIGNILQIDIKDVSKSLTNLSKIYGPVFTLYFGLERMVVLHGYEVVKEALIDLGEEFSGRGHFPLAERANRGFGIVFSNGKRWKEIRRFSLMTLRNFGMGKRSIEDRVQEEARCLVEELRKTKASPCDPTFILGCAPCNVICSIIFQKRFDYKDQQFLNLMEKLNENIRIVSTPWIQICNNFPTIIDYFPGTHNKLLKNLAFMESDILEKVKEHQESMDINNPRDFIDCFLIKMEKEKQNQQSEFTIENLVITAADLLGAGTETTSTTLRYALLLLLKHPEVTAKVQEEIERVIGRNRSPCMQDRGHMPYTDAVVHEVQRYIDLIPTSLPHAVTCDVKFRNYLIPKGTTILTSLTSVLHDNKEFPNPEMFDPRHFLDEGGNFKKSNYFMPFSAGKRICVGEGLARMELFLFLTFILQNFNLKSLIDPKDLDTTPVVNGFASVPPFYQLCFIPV
Chain of Cytochrome P450 3A4 (P08684 whole entry): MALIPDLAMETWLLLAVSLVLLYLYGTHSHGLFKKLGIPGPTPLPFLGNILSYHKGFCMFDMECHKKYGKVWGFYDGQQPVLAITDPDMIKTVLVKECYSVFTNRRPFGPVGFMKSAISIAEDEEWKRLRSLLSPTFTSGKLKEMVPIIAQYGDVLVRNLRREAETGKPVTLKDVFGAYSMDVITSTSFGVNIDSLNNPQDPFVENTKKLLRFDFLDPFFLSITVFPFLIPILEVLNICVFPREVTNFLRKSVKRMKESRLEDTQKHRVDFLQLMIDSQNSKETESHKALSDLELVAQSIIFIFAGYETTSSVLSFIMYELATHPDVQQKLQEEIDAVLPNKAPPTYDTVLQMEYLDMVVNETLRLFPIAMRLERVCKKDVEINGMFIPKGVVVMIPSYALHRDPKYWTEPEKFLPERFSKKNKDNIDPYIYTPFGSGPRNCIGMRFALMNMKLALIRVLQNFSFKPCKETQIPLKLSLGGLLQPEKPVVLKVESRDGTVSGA

SMILES | EC50 [1] [nM] | EC50 [2] [nM] | further results
Cc1cc(NC2CCCCC2)nc(NCc2ccccc2)n1 | 250 | 80 | CC50 at 96 h [3]: 7500 nM; solubility [4]: 26 µg/mL (≈ 87.7 µM); IC50 [5]: 4200 nM; IC50 [6]: > 5000 nM; CC50 at 96 h [7]: 7500 nM; logD [8]: 3.9; IC50 [9]: > 5000 nM; IC50 [10]: > 5000 nM; IC50 [11]: 3100 nM
COc1cc(CNc2nc(C)cc(NCc3ccccc3)n2)cc(OC)c1OC | 930 | 780 | 
Cc1cc(Nc2ccccc2)nc(N2CCCN(C)CC2)n1 |  |  | logD [8]: 1.7
Cc1cc(NC2CCCCC2)nc(NC2CCCCC2)n1 | 210 |  | 
Cc1cc(NCc2ccccc2)nc(NCC23CC4CC(CC(C4)C2)C3)n1 | 400 | 410 | 
Cc1cc(N(C)C2CCCCC2)nc(N[C@@H](C)c2ccccc2)n1 | 690 | 590 | 
CCCCCCCNc1nc(C)cc(NC2CCCCC2)n1 | 210 |  | 
Cc1cc(NC(C)C)nc(NCC23CC4CC(CC(C4)C2)C3)n1 | 270 |  | 
Cc1cc(N2CCCN(C(=O)OC(C)(C)C)CC2)nc(NC2CCN(Cc3ccccc3)CC2)n1 |  |  | logD [8]: 2.7
Cc1cc(Nc2ccccc2)nc(NCc2ccc3c(ccn3C)c2)n1 | 590 | 350 | 
Cc1cc(N2CCCNCC2)nc(NC2CCN(Cc3ccccc3)CC2)n1 |  |  | logD [8]: -0.15
Cc1cc(NC2CCCCC2)nc(NC2CCN(Cc3ccccc3)CC2)n1 | 250 |  | 
Cc1cc(NC2CCN(Cc3ccccc3)CC2)nc(N2CCCN(C)CC2)n1 |  |  | logD [8]: 1
Cc1cc(NC(C)C)nc(Nc2ccccc2)n1 | 1500 |  | 
Cc1cc(NC2CCCCC2)nc(N[C@@H](C)c2ccccc2)n1 | 500 | 120 | 
Cc1cc(NCc2ccccc2)nc(NC2CCCCC2)n1 | 1260 | 430 | 
Cc1cc(NC2CCCCC2)nc(N(C)Cc2ccccc2)n1 | > 10000 | > 10000 | 
Cc1cc(NC2CCN(Cc3ccccc3)CC2)nc(N2CCCN(C(=O)OC(C)(C)C)CC2)n1 |  |  | logD [8]: 2.77
Cc1cc(Nc2ccccc2)nc(NCc2ccccn2)n1 | 2140 |  | clearance [12]: 70 µL/min/mg; clearance [13]: 114 µL/min/mg

SMILES | EC50 [1] [nM] | EC50 [2] [nM] | further results
CCCCCCCNc1nc(C)cc(NC(C)C)n1 | 310 |  | 
Cc1cc(Nc2ccccc2)nc(NCc2ccc3c(c2)OCO3)n1 | 360 | 110 | IC50 [14]: 9500 nM; clearance [12]: 31.3 µL/min/mg; clearance [13]: > 119 µL/min/mg
Cc1cc(NCc2ccccc2)nc(NCCN2CCCC2)n1 | 1450 | 1080 | 
Cc1cc(NC(C)C)nc(NCc2ccc3c(ccn3C)c2)n1 | 1220 |  | 
FC(F)(F)c1cc(Nc2ccccc2)nc(NCc2ccccn2)n1 |  |  | IC50 [14]: 40100 nM; clearance [12]: > 99 µL/min/mg; clearance [13]: > 119 µL/min/mg
Cc1cc(NC2CCCCC2)nc(NCc2ccc3c(c2)OCO3)n1 | 200 |  | 
Cc1cc(NC2CCCCC2)nc(Nc2ccccn2)n1 | > 2000 | > 1000 | 
Cc1cc(NC(C)C)nc(NC2CCCCC2)n1 | 390 |  | 
Cc1cc(Nc2ccccc2)nc(NCc2ccccc2)n1 | 90 | 120 | clearance [12]: 55.2 µL/min/mg; clearance [13]: > 119 µL/min/mg
Cc1cc(Nc2ccccc2)nc(N2CCCN(C(=O)OC(C)(C)C)CC2)n1 |  |  | logD [8]: 3.95
Cc1cc(NC2CCCCC2)nc(NC(C)C)n1 | 740 |  | 
Cc1cc(NC(C)C)nc(NC2CCN(Cc3ccccc3)CC2)n1 | 810 |  | 
Cc1cc(NC(C)C)nc(NCc2ccc3c(c2)OCO3)n1 | 840 |  | 
Cc1cc(N(C)C2CCCCC2)nc(N(C)Cc2ccccc2)n1 | > 10000 | > 10000 | 
Cc1cc(NC(C)C)nc(NC(C)C)n1 | 4270 |  | 
Cc1cc(NC2CCCCC2)nc(N[C@H](C)c2ccccc2)n1 | 420 | 90 | 
COc1cc(CNc2nc(C)cc(NC(C)C)n2)cc(OC)c1OC | 1920 |  | 
Cc1cc(Nc2ccccc2)nc(NCCN2CCCC2)n1 | 1240 | 1460 | 
Cc1cc(NC2CCCCC2)nc(NCCN2CCCC2)n1 | 2750 |  | 

SMILES | EC50 [1] [nM] | EC50 [2] [nM] | further results
COc1cc(CNc2nc(C)cc(NC3CCCCC3)n2)cc(OC)c1OC | 260 |  | 
Cc1cc(Nc2ccccc2)nc(N2CCCNCC2)n1 |  |  | logD [8]: 0.51
Cc1cc(N2CCCN(C)CC2)nc(NC2CCN(Cc3ccccc3)CC2)n1 |  |  | logD [8]: 1
Cc1cc(NCc2ccccc2)nc(NC2CCN(Cc3ccccc3)CC2)n1 | 160 | 160 | 
Cc1cc(NC2CCN(Cc3ccccc3)CC2)nc(N2CCCNCC2)n1 |  |  | logD [8]: -0.17
Cc1cc(NC2CCCCC2)nc(NCC23CC4CC(CC(C4)C2)C3)n1 | 370 |  | 
FC(F)(F)c1cc(Nc2ccncc2)nc(NCc2ccc3c(c2)OCO3)n1 |  |  | IC50 [14]: 135000 nM
Cc1cc(NC(C)C)nc(NCCN2CCCC2)n1 | > 5000 |  | 
Cc1cc(Nc2ccccc2)nc(NC(C)C)n1 | 750 | 280 | 
Cc1cc(NC2CCCCC2)nc(Nc2ccccc2)n1 | 230 |  | 
Cc1cc(NCc2ccccc2)nc(NC(C)C)n1 | 1050 | 1430 | 
CCCCCCCNc1nc(C)cc(Nc2ccccc2)n1 | 90 | 90 | 
Cc1cc(N(C)C2CCCCC2)nc(NCc2ccccc2)n1 | 1020 | 680 | 
Cc1cc(NC2CCCCC2)nc(NCc2ccc3c(ccn3C)c2)n1 | 240 |  | 
FC(F)(F)c1cc(Nc2ccccc2)nc(NCc2ccncc2)n1 |  |  | clearance [12]: 56.2 µL/min/mg; clearance [13]: > 119 µL/min/mg
Cc1cc(N(C)C2CCCCC2)nc(N[C@H](C)c2ccccc2)n1 | 940 | 630 | 
Cc1cc(NC(C)C)nc(NCc2ccccc2)n1 | 350 |  | 
Cc1cc(NCc2ccccc2)nc(Nc2ccccc2)n1 | 1020 | 850 | 
